# Hits are enriched below; roughly 0.99% of the tested compounds scored in any of these assays.
# STK33 inh: human STK33 kinase inhibition; Q9BYT3; purified STK33, MBP phosphorylation, ADP-Glo luminescence; inhibition, % at 10 µM; actives 0.073% (n = 320,000); AID 2661;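 active = inhibition at or above 25%, using the most active replicate where run in duplicate; inactive = inhibition below 25%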
# Arrestin-AP2 inh: inhibitors of human beta-arrestin and AP2 interaction | inhibition, % at 10 µM | actives 0.31% (n = 340,000) | FITC-arrestin peptide / GST-AP2 beads, flow cytometry; AP2 beta2 appendage carries R879A mutation;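 active = inhibition above a set limit, near 3 SD of compounds lacking own fluorescence, cut at about 54% in these data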;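 also: plate controls were DMSO wells for no effect and 5 µM unlabelled arrestin peptide for full effect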
#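 system = GST-tagged AP2 beta2-adaptin appendage (R879A) on 4 µm glutathione beads | reagent = FITC-labelled arrestin peptide probe, 50 nM final | schedule = compound with beads 12 min RT, then probe 1 h RT | signal = HyperCyt-sampled flow cytometry, FL1 channel, ex 488/em 535 nm | read-out = percent response from loss of bead-bound FITC fluorescence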
# DYRK1A inh: inhibitors of rat Dyrk1A kinase; inhibition, % at 12.5 µM; ADP-Glo luminescence, NFATc1 peptide; Q63470; actives 0.43% (n = 310,000); in the data active = inhibition above about 50%;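 also: plate controls were vehicle with enzyme for no effect and no enzyme for full effect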
# GSK3B inh: blocks human GSK3beta kinase activity; activity score (negative = inhibition), % at 10 µM; GST-GSK3beta kinase, ADP-Glo luminescence, 60 min; hits give low values; P49841; actives 0.038% (n = 300,000);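 active = more than half of replicate wells score below -50%, meaning over 50% inhibition versus plate controls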;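 also: 0% = median DMSO wells and -100% = median GW8510 positive control wells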
#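 Assay system: GST-fused GSK3beta enzyme, cell-free / Medium: Tris pH 7.5 buffer with MgCl2, DTT, BSA, heparin / Also added: peptide substrate plus 25 µM ATP (final) / Compound: 10 µM single point / Timing: kinase reaction with compound 60 min at room temperature / Detection: ADP-Glo luminescence / Benchmarks: DMSO neutral wells and GW8510 at 20 µM as positive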
# Rin1 Abl inh: inhibitors of human Rin1-Abl protein interaction; P00519+Q13671; TR-FRET Rin1/Abl binding, biochemical; inhibition, % at 7.35 µM; actives 0.4% (n = 360,000); AID 588664; in the data active = inhibition above about 5%, passing the limit was not always enough
# GSK3A inh: blocks human GSK-3 alpha kinase; P49840; ADP-Glo luminescence, 60 min; inhibition, % at 10 µM; actives 0.1% (n = 320,000);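 active = more than half of replicates show inhibition above 20%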;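 also: GST-tagged GSK-3 alpha with peptide substrate and 25 µM ATP; 0% = DMSO neutral wells and 100% = GW8510 positive control wells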
# Arr-AP2 CP1: human beta-arrestin and AP2 interaction inhibition, cherry pick; actives 2% (n = 1,300); AID 504908; shares compounds with Arrestin-AP2 inh; GST-AP2 beads, FITC arrestin peptide binding, flow cytometry; GST-fused beta2-adaptin appendage, R879A mutant; inhibition, % at 10 µM;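 active = inhibition above a set limit, roughly 3 SD of non-fluorescent compound noise, cut at about 38% in these data; inactive = inhibition at or below that limit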;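 also: loss of bead fluorescence from 50 nM FITC arrestin peptide bound to appendage; 0% = negative control wells and 100% = excess unlabelled arrestin peptide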
# GST-FITC bead: disrupts GST binding to glutathione beads, arrestin-AP2 artifact | shares compounds with Arrestin-AP2 inh | GST-fluorescein binding to GSH beads, fluorescence, counter-screen | inhibition, % at 10 µM | actives 2% (n = 1,300) | AID 588338;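 active = inhibition above 50%, about 3 SD of the inhibition seen with non-fluorescent compounds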;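 also: fluorescein maleimide labelled GST captured on 4 micron glutathione beads; higher means more loss of bead fluorescence from quenching or blocked binding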
# An asterisk follows results filed as active; x = not tested or not shown.
SMILES,STK33 inh,Arrestin-AP2 inh,DYRK1A inh,GSK3B inh,Rin1 Abl inh,GSK3A inh,Arr-AP2 CP1,GST-FITC bead
O=C(COC(=O)c1cc([N+](=O)[O-])ccc1NCCO)Nc1cccnc1Cl,-2,0,-3,x,-2,-1,x,x
CCCc1ccccc1OCCNC(=O)c1cc(=O)n(C)c(=O)n1C,4,60*,3,-1,-1,0,-2,6
CN(C)CCNc1ncnc2c1ncn2[C@H]1CN(Cc2ccc(-c3ccccc3)cc2)C[C@@H](CO)O1,x,x,x,x,3,x,x,x
O=C(NCc1ccccc1OC(F)(F)F)C1CCC(=O)N(CCc2ccccn2)C1 (configuration not stated),-1,58*,-2,1,3,-2,3,-2
C[n+]1c(-c2ccccc2)cc2c(=Cc3ccc([N+](=O)[O-])cc3)c3ccccc3n21,x,-4,x,x,7,x,x,x
CCOc1cc(C(=O)Nc2cc3c(cc2N2CCCC2)n(C)c(=O)n3C)cc(OCC)c1OCC,1,15,-1,-2,3,1,5,3
COc1ccc(S(=O)(=O)c2ccc(OCC3CO3)cc2)cc1 (configuration not stated),-2,64*,-3,1,1,-4,12,-2
COc1ccc(CCN2C(=O)CS/C2=N\NC(=O)c2ccc(C(C)(C)C)cc2)cc1OC,-2,62*,-4,-6,-4,0,5,-1
COc1ccc(CCNCC(O)Cn2c3ccccc3c3ccccc32)cc1OC (configuration not stated),0,58*,-4,-2,1,-1,1,4
COc1ccc(CNC(=O)[C@H](C)NC(=O)C2CC(=O)N(c3ccc4c(c3)OCO4)C2)cc1 (some centres not stated),-1,55*,x,-3,5,8,1,1
COc1ccc(S(=O)(=O)N2CCOCC2)cc1NC(=O)c1ccc(=O)[nH]c1,x,-3,-2,x,1,x,-8,-1
Cc1nn(Cc2ccc(Cl)cc2Cl)c(Cl)c1/C=C/C(=O)OCC(=O)NCC(F)(F)F,0,81*,-1,0,-2,1,-4,-8
CCc1ccc(O)c(N=Cc2ccccc2O)c1,-4,10,0,6,3,-2,x,x
O=C(CCCn1c(=O)[nH]c2ccccc2c1=O)Nc1ccc(F)cc1,0,57*,-12,x,2,-4,-9,-10
Cc1cccc(NS(=O)(=O)c2cccc(C(=O)NCC3(N4CCOCC4)CCCCC3)c2)c1,x,-3,7,x,2,x,0,-2
CCOC(=O)C1(Cc2cccc(Cl)c2)CCCN(C(=O)CN2C(=O)CSC2=O)C1 (configuration not stated),-1,62*,-4,1,4,-2,-7,-6
CCc1ccc(C(=O)COC(=O)c2cc([N+](=O)[O-])ccc2NCCO)cc1,0,57*,-3,1,-1,-1,-2,-7
c1cncc(-c2nc(-c3cccs3)cs2)c1,2,5,30,-8,1,1,x,x
COc1cccc(CNc2ccc3[nH]c(=O)[nH]c3c2)c1OCc1ccc(F)cc1,-2,55*,-3,0,-2,0,18,13
Cn1c(C(=O)NCCN2CCOCC2)cc2c(=O)n(C)c3ccccc3c21,2,32,32,0,3,0,x,x
COc1ccc(CCN(Cc2cc3cccc(C)c3[nH]c2=O)C(=O)NC2CCCCC2)cc1OC,-3,9,3,2,-3,-1,-2,-5
O=C(Nc1cccnc1)c1ccc(Cl)c(Cl)c1,2,11,13,x,0,-2,x,x
Cc1ccc(C(=O)OCC(=O)NC2CCS(=O)(=O)C2)c(C)c1 (configuration not stated),-1,13,1,x,1,1,x,x
Oc1ccc(Nc2nc(-c3ccc4ccccc4c3)cs2)cc1,0,-5,1,-2,0,1,x,x
COc1cccc(Nc2ncccc2C(=O)NCc2ccccc2)c1,x,-6,7,x,-1,x,x,x
SMILES,STK33 inh,Arrestin-AP2 inh,DYRK1A inh,GSK3B inh,Rin1 Abl inh,GSK3A inh,Arr-AP2 CP1,GST-FITC bead
O=C(c1ccnc(Cl)c1)N1CCCC(N2CCN(c3ccccc3F)CC2)C1 (configuration not stated),-1,63*,-5,6,1,0,2,-3
CC(=O)Nc1nnc(S(=O)(=O)N2CCN(c3ccc(Cl)cc3[N+](=O)[O-])CC2)s1,0,56*,-5,2,-2,2,20,-17
Cc1nc(-c2ccc(C(=O)N3CCOCC3)cc2)cs1,-1,11,-4,-2,3,3,x,x
CCOC(=O)C1=C(C)Nc2ncnn2C1c1ccccc1F (configuration not stated),-2,22,7,0,4,3,x,x
O=C(NCCN1CCCC1=O)C1CCC(=O)N(CCc2cccc(F)c2)C1 (configuration not stated),-1,59*,-7,1,1,0,-11,-2
Cn1nnc(NC(=S)NC(=O)c2cccc3c(Cl)cccc23)n1,0,56*,-6,-1,6,-1,0,-8
COc1ccc(CC(=O)N(C)Cc2ccc(Cl)cc2)cc1S(=O)(=O)N1CCOCC1,-2,64*,0,0,4,-1,16,0
CCOC(=O)C1=C(COC(=O)CCOc2ccc(OC)cc2)NC(=O)NC1C (configuration not stated),1,-9,x,x,-2,0,-1,-12
COc1cccc(OC)c1C(=O)Nc1cc(C)nn1-c1nc2ccccc2[nH]1,0,36,x,0,0,-1,1,5
Cc1cccc(C)c1NC(=O)CN(C)C(=O)c1cccc(NS(=O)(=O)c2ccccc2)c1,1,59*,-3,0,-4,-2,-11,-1
CC1=CC(C#N)(C#N)C(C#N)(C#N)C(c2ccccc2)N1 (configuration not stated),0,x,x,-2,x,12,x,x
CC1(C2CC2)NC(=O)N(CC(=O)Nc2ccc(Cl)c([N+](=O)[O-])c2)C1=O (configuration not stated),-1,0,x,x,-3,8,x,x
NS(=O)(=O)c1ccc(-c2ccc(C=O)o2)cc1,1,8,-5,1,4,-1,x,x
CC(C)(O)[C@H](O)COc1c2ccoc2cc2oc(=O)ccc12,0,22,48,1,1,2,x,x
Cc1cnc(C(=O)OCC(=O)N2c3ccccc3CC2C)cn1 (configuration not stated),-2,55*,0,-25,-1,-1,-5,-1
CCCOc1ccc2c(c1)C(=NN=C(N)N)c1cc(OCCC)ccc1-2,-1,-21,4,0,-1,-1,x,x
Cc1cc(Oc2cccc3c2S(=O)(=O)N(C2CCCC2)CC(COCc2ccccc2)O3)cc(C)c1C (configuration not stated),x,57*,-12,x,0,x,0,-8
